Reference: ChEMBL document CHEMBL1128448, “Synthesis and antifungal activity of new azole derivatives containing an N-acylmorpholine ring” (1995)

Experiments:
Pichia kudriavzevii [1] = assay: Evaluation of In vitro antifungal activity against Candida krusei 70 by broth macro dilution method; assay type: functional
Method in brief: (§1)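 Yeast MIC and MFC by broth macrodilution per NCCLS M27-P in RPMI-1640 buffered with 0.165 M MOPS. Fluconazole in sterile water, other drugs in DMSO. C. parapsilosis ATCC 22019 is the reference strain in each run. MIC is the lowest concentration with turbidity ≤ the 80% inhibition standard. For MFC, 0.04 mL from clear tubes is plated on Sabouraud agar; MFC is the lowest concentration giving ≤1 colony.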

Mus sp. [2] = assay: In vivo evaluation of % survival rate after peroral administration on 5th day at dose 0.5 mg/kg; assay type: functional; conditions: route oral
Aspergillus fumigatus = assay: In vitro evaluation of minimum inhibitory concentration against Aspergillus fumigatus 33; assay type: functional; conditions: Aspergillus fumigatus; read-out: MIC
Method in brief: (§2)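 Stocks are 800 μg/mL in 50% ethanol. Each plate gets 10 μL of inoculum at 10^5 cfu/mL. Incubation at 25 °C, 48 h for yeasts and 120 h for dermatophytes and molds. Organisms are ATCC strains or clinical isolates.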

Pichia kudriavzevii [3] = assay: Evaluation of In vitro antifungal activity against Candida krusei C64 by broth macro dilution method; assay type: functional; method in brief: as §1
Candida albicans [4] = assay: Evaluation of In vitro antifungal activity against Candida albicans ATCC 10231 by broth macro dilution method; assay type: functional; method in brief: as §1
Cryptococcus neoformans [5] = assay: Evaluation of In vitro antifungal activity against Cryptococcus neoformans 87 by broth macro dilution method; assay type: functional; method in brief: as §1
Aspergillus flavus = assay: In vitro evaluation of minimum inhibitory concentration against Aspergillus flavus 19; assay type: functional; conditions: Aspergillus flavus; read-out: MIC; method in brief: as §2
Mus sp. [6] = assay: In vivo evaluation of % survival rate after peroral administration on 9th day at dose 1 mg/kg; assay type: functional
Candida parapsilosis [7] = assay: In vitro evaluation of minimum inhibitory concentration against Candida parapsilosis 61; assay type: functional; conditions: Lodderomyces parapsilosis; read-out: MIC; method in brief: as §2
Mus sp. [8] = assay: In vivo evaluation of % survival rate after peroral administration on 9th day at dose 0.5 mg/kg; assay type: functional; conditions: Mus sp., po
Kluyveromyces marxianus [9] = assay: Evaluation of In vitro antifungal activity against yeasts by broth macro dilution method; assay type: functional; method in brief: as §1
Microsporum canis = assay: In vitro evaluation of minimum inhibitory concentration against Microsporum canis 47; assay type: functional; conditions: Microsporum canis; read-out: MIC; method in brief: as §2
Mus musculus = assay: In vivo evaluation of % survival rate after peroral administration on 7th day at dose 0.5 mg/kg; assay type: functional; conditions: Mus musculus, po
Trichophyton benhamiae = assay: In vitro evaluation of minimum inhibitory concentration against Trichophyton mentagrophytes 23; assay type: functional, Arthroderma benhamiae; conditions: Trichophyton benhamiae; read-out: MIC; method in brief: as §2
Candida albicans [10] = assay: Evaluation of In vitro antifungal activity against Candida albicans 60 by broth macro dilution method
[11] = tested on: Meyerozyma guilliermondii; assay: In vitro evaluation of minimum inhibitory concentration against Candida guilliermondii 26; assay type: functional; conditions: Meyerozyma guilliermondii; read-out: MIC; method in brief: as §2
Candida albicans [12] = assay: Evaluation of In vitro antifungal activity against Candida albicans C56 by broth macro dilution method; assay type: functional; method in brief: as §1
Candida albicans [13] = assay: Evaluation of […] antifungal activity against Candida albicans 60 by broth macro dilution method; assay type: functional; method in brief: as §1
Candida albicans [14] = assay: Evaluation of In vitro antifungal activity against Candida albicans 76 by broth macro dilution method; assay type: functional; method in brief: as §1
Aspergillus niger = assay: In vitro evaluation of minimum inhibitory concentration against Aspergillus niger 18; assay type: functional; conditions: Aspergillus niger; read-out: MIC; method in brief: as §2
Candida parapsilosis [15] = assay: Evaluation of In vitro antifungal activity against Candida parapsilosis ATCC 141095 by broth macro dilution method; assay type: functional; conditions: Lodderomyces parapsilosis; method in brief: as §1
Candida parapsilosis [16] = assay: Evaluation of In vitro antifungal activity against Candida parapsilosis C74 by broth macro dilution method; assay type: functional; conditions: Lodderomyces parapsilosis; method in brief: as §1
Candida parapsilosis [17] = assay: Evaluation of In vitro antifungal activity against Candida parapsilosis C292 by broth macro dilution method; assay type: functional; conditions: Lodderomyces parapsilosis; method in brief: as §1
Kluyveromyces marxianus [18] = assay: Evaluation of In vitro antifungal activity against Candida pseudotropicalis ATCC 28838 by broth macro dilution method; assay type: functional; method in brief: as §1
Candida parapsilosis [19] = assay: Evaluation of In vitro antifungal activity against Candida parapsilosis ATCC 22019 by broth macro dilution method; assay type: functional; conditions: Lodderomyces parapsilosis; method in brief: as §1
Pichia kudriavzevii [20] = assay: In vitro evaluation of minimum inhibitory concentration against Candida krusei 70; assay type: functional; conditions: Pichia kudriavzevii; read-out: MIC; method in brief: as §2
Candida albicans [21] = assay: Evaluation of In vitro antifungal activity against Candida albicans C52 by broth macro dilution method; assay type: functional; method in brief: as §1
Mus sp. [22] = assay: In vivo evaluation of % survival rate after peroral administration on 5th day at dose 1 mg/kg; assay type: functional; conditions: Mus sp., po
[23] = tested on: Meyerozyma guilliermondii; assay: Evaluation of In vitro antifungal activity against Candida guilliermondii 26 by broth macro dilution method; assay type: functional; method in brief: as §1
Cryptococcus neoformans [24] = assay: Evaluation of In vitro antifungal activity against Cryptococcus neoformans 74 by broth macro dilution method; assay type: functional; method in brief: as §1
Candida tropicalis [25] = assay: Evaluation of In vitro antifungal activity against Candida tropicalis 2.11 by broth macro dilution method; assay type: functional; method in brief: as §1
Mus sp. [26] = assay: In vivo evaluation of % survival rate after peroral administration on 3rd day at dose 0.5 mg/kg; assay type: functional; conditions: route oral
Trichophyton rubrum = assay: In vitro evaluation of minimum inhibitory concentration against Trichophyton rubrum 90; assay type: functional; conditions: Trichophyton rubrum; read-out: MIC; method in brief: as §2
Mus sp. [27] = assay: In vivo evaluation of % survival rate after peroral administration on 7th day at dose 1 mg/kg; assay type: functional
Rattus norvegicus = assay: In vivo evaluation of antifungal activity against vaginal candidosis in rat at dose 0.25 mg/kg on 15th day; assay type: functional
Method in brief: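 Groups of 10 female Wistar rats given estradiol 25 mg/kg sc on day -5, infected intravaginally with C. albicans by sterile swab on day 0; infection confirmed on day 3 by swab culture (TSB, then Sabouraud agar). Oral dosing once daily on days 3, 4, 5; vehicle controls. Vaginal swabs cultured on days 10 and 15; read-out % cured (culture-negative).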

Candida albicans [28] = assay: In vitro evaluation of minimum inhibitory concentration against Candida albicans 76; assay type: functional; method in brief: as §2
Mus sp. [29] = assay: In vivo evaluation of % survival rate after peroral administration on 3rd day at dose 1 mg/kg; assay type: functional; conditions: Mus sp., po
Candida albicans [30] = assay: Evaluation of In vitro antifungal activity against Candida albicans 2.01 by broth macro dilution method; assay type: functional; method in brief: as §1
Candida albicans [31] = assay: Evaluation of In vitro antifungal activity against Candida albicans 31 by broth macro dilution method; assay type: functional; method in brief: as §1
Nakaseomyces glabratus = assay: Evaluation of In vitro antifungal activity against Torulopsis glabrata 78 by broth macro dilution method; assay type: functional; method in brief: as §1
Candida albicans [32] = assay: Evaluation of In vitro antifungal activity against Candida albicans 406 by broth macro dilution method; assay type: functional; method in brief: as §1
Candida tropicalis [33] = assay: Evaluation of In vitro antifungal activity against Candida tropicalis 50 by broth macro dilution method; assay type: functional; method in brief: as §1

C[C@H]1N(C(=O)c2ccc(C(F)(F)F)cc2)C[C@H](O)O[C@@]1(Cn1cncn1)c1ccc(F)cc1F (stereo in doubt; (-)-39a)
80%: survival at 0.5 mg/kg (Mus musculus)
16 µg/mL: MIC (Candida parapsilosis [19])
> 64 µg/mL: MFC (Pichia kudriavzevii [1]) | MIC (Pichia kudriavzevii [1]) | MFC (Pichia kudriavzevii [3]) | MIC (Pichia kudriavzevii [3]) | MFC (Candida albicans [4]) | MFC (Cryptococcus neoformans [5]) | MFC (Candida albicans [10]) | MFC (Candida albicans [12]) | MFC (Candida albicans [14]) | MFC (Candida parapsilosis [15]) | MIC (Candida parapsilosis [15]) | MFC (Candida parapsilosis [17]) | MFC (Candida albicans [21]) | MFC [23] | MFC (Candida tropicalis [25]) | MFC (Candida albicans [30]) | MFC (Candida albicans [31]) | MFC (Nakaseomyces glabratus) | MIC (Nakaseomyces glabratus) | MFC (Candida albicans [32]) | MFC (Candida tropicalis [33]) | MIC (Candida tropicalis [33])
10 µg/mL: MIC (Candida albicans [28])
0.25 µg/mL: MIC (Cryptococcus neoformans [24])
64 µg/mL: MFC (Kluyveromyces marxianus [18]) | MIC (Candida tropicalis [25])
40 µg/mL: MIC (Candida parapsilosis [7]) | MIC (Microsporum canis) | MIC (Trichophyton rubrum)
32 µg/mL: MFC (Candida parapsilosis [16]) | MFC (Candida parapsilosis [19]) | MIC [23]
80 µg/mL: MIC (Aspergillus fumigatus) | MIC [11]
100%: survival at 0.5 mg/kg (Mus sp. [2]) | Survival (Mus sp. [6]; route oral, 1 mg/kg) | survival at 1 mg/kg (Mus sp. [22]) | survival at 0.5 mg/kg (Mus sp. [26]) | Survival (Mus sp. [27]; route oral, 1 mg/kg) | Cure rate (Rattus norvegicus) | survival at 1 mg/kg (Mus sp. [29])
40%: survival at 0.5 mg/kg (Mus sp. [8])
0.5 µg/mL: MIC (Candida albicans [4]) | MIC (Kluyveromyces marxianus [9]) | MIC (Candida albicans [21]) | MIC (Candida albicans [31])
2 µg/mL: MIC (Candida parapsilosis [16]) | MFC (Cryptococcus neoformans [24]) | MIC (Candida albicans [30])
1 µg/mL: MIC (Candida albicans [12]) | MIC (Candida albicans [13]) | MIC (Candida albicans [14]) | MIC (Candida albicans [32])
8 µg/mL: MIC (Candida parapsilosis [17])
> 80 µg/mL: MIC (Aspergillus flavus) | MIC (Trichophyton benhamiae) | MIC (Aspergillus niger) | MIC (Pichia kudriavzevii [20])
4 µg/mL: MIC (Cryptococcus neoformans [5])

OC(Cn1cncn1)(Cn1cncn1)c1ccc(F)cc1F [FLUCONAZOLE]
0.5 µg/mL: MIC (Kluyveromyces marxianus [9]) | MIC (Candida albicans [12]) | MIC (Candida albicans [13]) | MIC (Cryptococcus neoformans [24])
10%: survival at 0.5 mg/kg (Mus sp. [8])
52%: survival at 1 mg/kg (Mus sp. [27]; Mus sp., po)
40 µg/mL: MIC (Candida albicans [28]; Candida albicans, read-out: MIC)
20 µg/mL: MIC (Candida parapsilosis [7])
1 µg/mL: MIC (Candida parapsilosis [17]) | MFC (Cryptococcus neoformans [24]) | MIC (Candida tropicalis [25]) | MIC (Candida albicans [30])
25%: Cure rate (Rattus norvegicus)
20%: survival at 0.5 mg/kg (Mus musculus)
32 µg/mL: MIC (Pichia kudriavzevii [1]) | MFC (Kluyveromyces marxianus [18]) | MIC (Nakaseomyces glabratus)
8 µg/mL: MIC (Cryptococcus neoformans [5]) | MIC [23] | MIC (Candida tropicalis [33])
2 µg/mL: MIC (Candida albicans [4]) | MIC (Candida parapsilosis [15]) | MFC (Candida parapsilosis [16])
0.25 µg/mL: MIC (Candida albicans [14]) | MIC (Candida parapsilosis [16]) | MIC (Candida albicans [21]) | MIC (Candida albicans [31]) | MIC (Candida albicans [32])
10 µg/mL: MIC [11]
100%: survival at 0.5 mg/kg (Mus sp. [26]) | survival at 1 mg/kg (Mus sp. [29])
6%: survival at 1 mg/kg (Mus sp. [6]; Mus sp., po)
> 80 µg/mL: MIC (Aspergillus fumigatus) | MIC (Aspergillus flavus) | MIC (Microsporum canis) | MIC (Trichophyton benhamiae) | MIC (Aspergillus niger) | MIC (Pichia kudriavzevii [20]) | MIC (Trichophyton rubrum)
96%: survival at 1 mg/kg (Mus sp. [22])
4 µg/mL: MIC (Candida parapsilosis [19])
> 64 µg/mL: MFC (Pichia kudriavzevii [1]) | MFC (Pichia kudriavzevii [3]) | MFC (Candida albicans [4]) | MFC (Cryptococcus neoformans [5]) | MFC (Candida albicans [10]) | MFC (Candida albicans [12]) | MFC (Candida albicans [14]) | MFC (Candida parapsilosis [15]) | MFC (Candida parapsilosis [17]) | MFC (Candida parapsilosis [19]) | MFC (Candida albicans [21]) | MFC (Candida tropicalis [25]) | MFC (Candida albicans [30]) | MFC (Candida albicans [31]) | MFC (Nakaseomyces glabratus) | MFC (Candida albicans [32]) | MFC (Candida tropicalis [33])
90%: survival at 0.5 mg/kg (Mus sp. [2])
64 µg/mL: MIC (Pichia kudriavzevii [3])
